Our source for the IC50, inhibition in vivo and ID50 values is ChEMBL document CHEMBL1137826, “A new class of acyclic 2-alkyl-1,1,2-triaryl (Z)-olefins as selective cyclooxygenase-2 inhibitors” (J Med Chem, 2004).

The target in experiment [1] is T1, Prostaglandin G/H synthase 1 (Ovis aries, UniProt P05979).
T1 sequence (P05979 whole entry): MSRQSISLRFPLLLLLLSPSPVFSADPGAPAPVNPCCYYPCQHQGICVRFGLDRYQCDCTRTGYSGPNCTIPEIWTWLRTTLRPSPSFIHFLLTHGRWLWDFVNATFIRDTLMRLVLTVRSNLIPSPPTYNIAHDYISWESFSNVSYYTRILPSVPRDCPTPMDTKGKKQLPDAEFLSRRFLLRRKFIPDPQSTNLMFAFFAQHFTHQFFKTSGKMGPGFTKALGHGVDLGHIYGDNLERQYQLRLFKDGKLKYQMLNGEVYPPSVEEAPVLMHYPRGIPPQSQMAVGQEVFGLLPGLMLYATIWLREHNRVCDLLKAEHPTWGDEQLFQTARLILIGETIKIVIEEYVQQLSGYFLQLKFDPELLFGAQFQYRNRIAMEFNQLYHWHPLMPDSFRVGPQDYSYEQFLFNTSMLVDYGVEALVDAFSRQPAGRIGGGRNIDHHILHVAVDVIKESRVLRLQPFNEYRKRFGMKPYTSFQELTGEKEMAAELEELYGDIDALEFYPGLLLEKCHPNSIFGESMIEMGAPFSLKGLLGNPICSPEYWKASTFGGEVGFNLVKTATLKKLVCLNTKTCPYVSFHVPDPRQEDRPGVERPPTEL
Kind of experiment: In vitro inhibition of ovine prostaglandin G/H synthase 1.

Experiment [2] has as its system Rattus norvegicus. Briefly: Percent inhibition of 4% sodium chloride-induced abdominal constriction in rat after 30 min of 5 mg/kg oral dose of the compound. Particulars: Abdomen, 0.5 h. In kind it is functional. The essentials: (§1)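 Test compound given to rats orally at 5 mg/kg before 4% NaCl-induced writhing (abdominal constriction).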
The subject of experiment [3] is Rattus norvegicus. Briefly: Percent inhibition of 4% sodium chloride-induced abdominal constriction in rat after 60 min of 5 mg/kg oral dose of the compound. In kind it is functional. Particulars: Abdomen, 1 h. Put shortly:
as §1

Experiment [4] concerns the target T2, Prostaglandin G/H synthase 2 (Rattus norvegicus) (UniProt P35355).
T2 sequence (whole entry): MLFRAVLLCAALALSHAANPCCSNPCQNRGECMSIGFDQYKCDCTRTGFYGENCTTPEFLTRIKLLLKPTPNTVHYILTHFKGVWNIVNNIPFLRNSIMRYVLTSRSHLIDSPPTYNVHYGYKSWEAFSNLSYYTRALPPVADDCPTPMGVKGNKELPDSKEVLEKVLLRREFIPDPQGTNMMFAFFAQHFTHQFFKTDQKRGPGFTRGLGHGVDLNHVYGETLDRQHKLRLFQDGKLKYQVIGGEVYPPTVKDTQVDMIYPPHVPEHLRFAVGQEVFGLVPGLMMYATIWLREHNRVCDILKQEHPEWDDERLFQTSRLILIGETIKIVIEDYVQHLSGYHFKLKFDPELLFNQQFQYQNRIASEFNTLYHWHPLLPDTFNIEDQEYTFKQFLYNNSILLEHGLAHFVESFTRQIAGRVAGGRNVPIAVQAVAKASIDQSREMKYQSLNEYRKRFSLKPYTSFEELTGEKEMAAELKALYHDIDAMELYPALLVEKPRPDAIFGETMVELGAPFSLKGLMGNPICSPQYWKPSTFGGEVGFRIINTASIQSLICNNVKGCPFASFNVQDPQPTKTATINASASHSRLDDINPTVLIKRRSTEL

Experiment [5] is filed under the species Rattus norvegicus. Kind of experiment: animal or person. The note with it: Abdomen, po, 0.5 h, read-out: Inhibition.

pIC50: −log10 of the molar value.

Regarding `CCC/C(=C(\c1ccccc1)c1ccc(S(C)(=O)=O)cc1)c1ccccc1`, the pIC50 in experiment [1] was less than 4.00.
For `CC/C(=C(\c1ccccc1)c1ccc(S(C)(=O)=O)cc1)c1ccccc1`, the pIC50 in experiment [1] was less than 4.00. The results for the inhibition in vivo at 5 mg/kg in experiment [2] and in experiment [3] were 38.8% and 50%, respectively. The ID50 in experiment [4] stood at 1.9 mg/kg.
In experiment [1], `CCCCCCCC/C(=C(\c1ccccc1)c1ccc(S(C)(=O)=O)cc1)c1ccccc1` gave a pIC50 of less than 4.00.
As for `Cc1ccc(-c2cc(C(F)(F)F)nn2-c2ccc(S(N)(=O)=O)cc2)cc1` [CELECOXIB], in experiment [5], the inhibition in vivo at 50 mg/kg amounted to 69.3%.
Take `CCCC/C(=C(\c1ccccc1)c1ccc(S(C)(=O)=O)cc1)c1ccc(OC(C)=O)cc1`: in experiment [1], the pIC50 is less than 4.00.
As for `CCCC/C(=C(\c1ccccc1)c1ccc(S(C)(=O)=O)cc1)c1ccccc1`, the pIC50 in experiment [1] is 4.52.
Regarding `CC/C(=C(\c1ccccc1)c1ccc(S(C)(=O)=O)cc1)c1ccc(OC(C)=O)cc1`, the pIC50 in experiment [1] was 6.60. In addition, the inhibition in vivo at 5 mg/kg in experiment [2] was determined as 60%; in experiment [3] it was 57.5%. Besides, in experiment [4], the ID50 is 1.3 mg/kg.
The compound `CCCCCC/C(=C(\c1ccccc1)c1ccc(S(C)(=O)=O)cc1)c1ccccc1` had a pIC50 in experiment [1] of less than 4.00. Moreover, the values for the inhibition in vivo at 5 mg/kg in experiment [2] and in experiment [3] were 33.3% and 35.4%, respectively. This compound also showed an ID50 in experiment [4] of 1.1 mg/kg.
